Data on 9 compounds can be found in ChEMBL document CHEMBL1772959, “Comosusols A-D and comosone A: cytotoxic compounds from the brown alga Sporochnus comosus” (J Nat Prod, 2011).

One data set deals with SF-268. Kind of data set: Growth inhibition of human SF268 cells after 48 hrs by sulforhodamine B assay. The format is functional. The note with it: SF-268, 48 h. In outline: (§1)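 Grown in RPMI 1640 with L-glutamine plus 5% fetal bovine serum at 37 C, 5% CO2. Seeded at 5000 cells/well and allowed to attach 24 h. Pure compounds were added from DMSO as serial dilutions in medium over 66.7-0.01 μg/mL final. Cells were TCA-fixed and SRB-stained at 0 and 48 h, with absorbance read at 490 nm. GI50 was taken against vehicle-only and time-0 readings.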

A further data set deals with MCF7. Kind of data set: Growth inhibition of human MCF7 cells after 48 hrs by sulforhodamine B assay. The format is functional. As to conditions: MCF7, 48 h. An outline of the steps:
as §1

The test system of the next data set is NCI-H460. Kind of data set: Growth inhibition of human H460 cells after 48 hrs by sulforhodamine B assay. The format is functional. The note with it: NCI-H460, 48 h. An outline of the steps: as §1
The subject of another data set is HT-29. Briefly: Growth inhibition of human HT-29 cells after 48 hrs by sulforhodamine B assay. The format is functional. The note with it: HT-29, 48 h. An outline of the steps:
(§2)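 Cultured in MEM with Earle's salts, L-glutamine, nonessential amino acids and sodium pyruvate at 37 C, 5% CO2. Plated at 5000 cells/well with 24 h attachment. Pure compounds were given as serial dilutions from DMSO in medium over 66.7-0.01 μg/mL final. SRB protein staining after TCA fixation at 0 and 48 h, read at 490 nm. GI50 came from comparison with vehicle-only and time-0 values.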

Data set [1] can be described thus: Growth inhibition of chinese hamster CHOK1 cells after 48 hrs by sulforhodamine B assay. The format is cell-based, Cricetulus griseus. The note with it: CHO-K1 cells. An outline of the steps: as §2

As to `CC(=O)O[C@H]1CC(C)(C)C(=C=C/C(C)=C/C=C/C(C)=C/C=C/C=C(C)/C=C/C=C(\C)C(=O)C[C@@]23O[C@]2(C)C[C@@H](O)CC3(C)C)[C@](C)(O)C1`, the 50% growth inhibitory concentration (GI50) with SF-268 came out at 12 µM; in the data set on MCF7, 8 µM; in the data set with NCI-H460, 14 µM; with HT-29, 17 µM. The compound further showed a GI50 at 48 h in data set [1] of 12 µM.

Regarding `C=CC(C)(C)c1ccc(O)c(CC=C(C)C)c1`, the GI50 with SF-268 amounted to 39 µM; with MCF7 it was 27 µM; in the data set with NCI-H460, 37 µM; with HT-29, 57 µM. The compound also had a GI50 at 48 h in data set [1] of 29 µM.

As to `C=CC(C)(C)C1=CC(=O)C(CC=C(C)C)=CC1=O`, the GI50 in the data set with SF-268 came out at 17 µM; in the data set on MCF7 it was 26 µM; with NCI-H460, 41 µM; in the data set on HT-29 it was 37 µM. Further, in data set [1], halving of growth (GI50 at 48 h) required 17 µM.

With `CC(C)=CCC1(CC=C(C)C)C[C@@H](O)C=CC1=O` [COMOSONE A], the GI50 with SF-268 was 13 µM; in the data set with MCF7, 14 µM; with NCI-H460, 19 µM; in the data set on HT-29, 19 µM. Moreover, the GI50 at 48 h in data set [1] was 17 µM.

For the compound `CC(C)=CCc1cc(O)cc(/C=C\C(C)(C)O)c1O` [COMOSUSOL A], the GI50 came to 55 µM in the data set on SF-268, 52 µM in the data set on MCF7, 55 µM in the data set with NCI-H460 and 53 µM with HT-29. Further, the GI50 at 48 h in data set [1] stood at 57 µM.

Regarding `C=CC(C)(C)c1cc(O)c(/C=C\C(C)(C)O)cc1O` [COMOSUSOL B], the GI50 came to 5 µM with SF-268, 6 µM in the data set on MCF7, 6 µM in the data set with NCI-H460 and 6 µM with HT-29. Besides, in data set [1], the GI50 at 48 h worked out at 6 µM.

As to `C=CC(C)(C)c1cc(O)c(CC=C(C)C)cc1O` [COMOSUSOL C], the 50% growth inhibitory concentration (GI50) was found to be 35 µM in the data set on SF-268, 25 µM with MCF7, 29 µM with NCI-H460 and 43 µM in the data set with HT-29. Moreover, halving of growth in data set [1] (GI50 at 48 h) required 27 µM.

On to `C=CC(C)(C)c1cc(O)c(C(O)C(O)C(C)(C)O)cc1O` (stereo not given) [COMOSUSOL D], for which the GI50 with SF-268 came to 59 µM; in the data set on MCF7, 46 µM; with NCI-H460, 54 µM; in the data set on HT-29 it was 51 µM. The compound further yielded a GI50 at 48 h in data set [1] of 63 µM.

Consider `OC[C@@H](O)[C@H](O)[C@H](O)[C@@H](O)CO` [GALACTITOL], for which the GI50 with SF-268, in the data set on MCF7, with NCI-H460 and in the data set on HT-29 was over 220 µM each time. This compound also showed a GI50 at 48 h in data set [1] of over 220 µM.
